Assay results taken from the M2OR odorant receptor database.

These compounds were tested on T1, OR4KH. Details: stereoisomer not certain.
T1 sequence (whole entry): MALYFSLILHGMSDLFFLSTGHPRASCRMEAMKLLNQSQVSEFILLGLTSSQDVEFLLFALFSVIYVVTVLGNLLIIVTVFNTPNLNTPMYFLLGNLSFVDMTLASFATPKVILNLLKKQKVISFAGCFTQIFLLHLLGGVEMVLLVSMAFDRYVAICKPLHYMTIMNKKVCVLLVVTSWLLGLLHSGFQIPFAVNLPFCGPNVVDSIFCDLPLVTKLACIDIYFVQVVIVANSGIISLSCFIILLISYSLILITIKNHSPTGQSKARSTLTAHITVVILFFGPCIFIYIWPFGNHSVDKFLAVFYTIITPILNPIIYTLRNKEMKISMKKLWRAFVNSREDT
Method in brief: (§1)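 Transient luciferase assays in mammalian cell lines were common, though methods varied by source. The values come from published papers and their supplementary material, with extra details from the original authors when needed. Responsive refers to a measured signal the original authors judged statistically different from baseline, and non-responsive (inactive) to the remainder.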
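Also: active if original authors judged signal statistically different from baseline.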

SMILES | odorant receptor agonist call
CC1=C(O)C(=O)C(C)O1 (configuration not stated) | inactive
CC1=NC(C)C(C)S1 (configuration not stated) | inactive
CC1=C(O)C(=O)OC1C (configuration not stated) | inactive
CCC1OC(=O)C(O)=C1C (configuration not stated) | inactive
Cc1cnc(C)c(C)n1 | inactive
CCCC(S)CCOC(C)=O (configuration not stated) | inactive
CCC1OC(C)=C(O)C1=O (configuration not stated) | inactive

These compounds were tested against T2, OR4L1 (Homo sapiens) (UniProt Q8NH43). Details: stereoisomer not certain.
T2 sequence (whole entry): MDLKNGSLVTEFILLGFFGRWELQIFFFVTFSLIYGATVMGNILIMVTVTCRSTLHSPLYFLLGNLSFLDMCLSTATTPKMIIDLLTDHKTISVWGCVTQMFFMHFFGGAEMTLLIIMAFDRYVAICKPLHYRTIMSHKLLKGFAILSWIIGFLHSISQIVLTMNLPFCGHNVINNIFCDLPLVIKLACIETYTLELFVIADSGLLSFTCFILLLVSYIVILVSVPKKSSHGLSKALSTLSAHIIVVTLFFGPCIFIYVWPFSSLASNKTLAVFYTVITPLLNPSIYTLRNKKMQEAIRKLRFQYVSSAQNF
Method in brief: as §1

SMILES | odorant receptor agonist call
CCCCCCC=CCCC=O | inactive
CCCCC(S)C(C)CO (configuration not stated) | inactive
CCCCCC(S)C(C)CO (configuration not stated) | inactive
CC(CO)CS (configuration not stated) | inactive
CC1=C(O)C(=O)C(C)O1 (configuration not stated) | inactive
CC(=O)c1c(C)c([N+](=O)[O-])c(C(C)(C)C)c([N+](=O)[O-])c1C | inactive
CC1=NC(C)C(C)S1 (configuration not stated) | inactive
CC1=C(O)C(=O)OC1C (configuration not stated) | inactive
CCC1OC(=O)C(O)=C1C (configuration not stated) | inactive
CC1CCCCCCCCCCCCC(=O)C1 (configuration not stated) | inactive
Cc1cnc(C)c(C)n1 | inactive
CCCC(S)CCOC(C)=O (configuration not stated) | inactive
CCC1OC(C)=C(O)C1=O (configuration not stated) | inactive
CCCCCC(=O)C(C)C(C)=O (configuration not stated) | inactive
CCC(S)C(C)CO (configuration not stated) | inactive
